Screening results from PubChem.
In the library only some 3.5% were active in any assay of this set; here they are far more common.
MITF act: MITF TRPM1 promoter activation in melanoma cells; SK-MEL-5 TRPM1-promoter luciferase, 24 h; % of positive control, neutral wells = 0; activation, % at 12.5 µM; 0.75% of 300,000 active;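 active = mean activation of at least 80% with every replicate also reaching 80%; inconclusive = mean reaches 80% but some replicate falls short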
ERAP1 HTS inh: inhibitors of human ERAP1 aminopeptidase. Q9NZ08. recombinant ERAP1, Leu-AMC fluorescence, 60 min. inhibition, % at 10.7 µM. 0.15% of 340,000 active;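 active = mean replicate inhibition of at least 30%, or all replicates individually reaching that 30% level; inactive = mean below 30% and not every replicate reaching it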
Cneo AK release: causes C. neoformans cell lysis. 0.2% of 360,000 active. lysis activity, % at 15 µM. adenylate kinase release luminescence, 4 h; normalised: neutral wells 0, clomiphene wells 100;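 active = mean lysis activity across replicates of at least 80%, whatever share of replicates individually reach that level; inactive = mean lysis activity below 80%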
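Test system: log-phase Cryptococcus neoformans yeast cells. Input: 5 × 10^6 yeast cells/mL. Medium: fresh YPD growth medium. Doses: single dose. Incubation: static 4 h at 37 °C with compound, 1 h detection. Measured by: luminescent adenylate kinase detection reagent. Read-out: signal increase indicating cell lysis. Benchmarks: Clomiphene.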
Wnt bcat act: activators of Wnt/beta-catenin signaling; activation, % at 9.35 µM; AID 743398; Wnt/beta-catenin reporter cell assay, activator, plate reader; 1.2% of 300,000 active; in the data active = activation above about 30%, passing the limit was not always enough; inconclusive = no clear call, values can overlap the other calls
Env fusion inh: HIV envelope-mediated fusion inhibition; inhibition, % at 12.3 µM; HeLa-JRFL Env/CEM21 cell fusion, luciferase; AID 651610; 1.1% of 360,000 active;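 active = mean replicate inhibition score of at least 50 and every replicate individually at or above 50; inconclusive = only one of the two criteria met; inactive = mean below 50 and not all replicates reaching 50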
esBAF inh: SWI/SNF esBAF complex inhibition; mouse ES cells, Bmi1-luciferase knock-in reporter, 24 h; 100% = twice the neutral-well signal; reporter increase, % at 12.5 µM; 2% of 350,000 active; in the data active = activation above about 40%; inconclusive = no clear call, values can overlap the other calls;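 note: a rise in the Bmi1 reporter signal indicates esBAF inhibition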
A number is an active result; 0 = inactive; ? = inconclusive; - = not tested or not shown; [ ] = remark or other dose.

SMILES | MITF act | ERAP1 HTS inh | Cneo AK release | Wnt bcat act | Env fusion inh | esBAF inh
Cc1cccc(C)c1NC(=O)C1(C)CN(S(C)(=O)=O)CC(=O)N1CCc1ccccc1F (stereo unspecified) | - | - | - | 0 | 57.3 | -
c1ccc(COc2cccc(-c3cc4nc(NCCN5CCOCC5)ccn4n3)c2)cc1 | - | 0 | 0 | 0 | 0 | 0
Cc1c(NS(=O)(=O)c2ccc3c(c2)OCCO3)cccc1-c1nc2cccnc2s1 | - | 0 | 0 | 0 | 44.4 | 0
O=C(C[C@H]1CC[C@H]2[C@@H](COC[C@@H](O)CN2S(=O)(=O)c2ccccc2)O1)NCCN1CCCC1 | - | 0 | - | - | - | -
O=C(Nc1ccccc1)c1cn(CCBr)cn1 | - | - | 0 | 50.4 | 0 | 0
C[C@@H]1CN([C@H](C)CO)C(=O)c2cc(NC(=O)Nc3ccc(C(F)(F)F)cc3)ccc2O[C@@H](C)CCCCO[C@H]1CN(C)C(=O)c1ccccc1 | - | 0 | 0 | - | 56[16.7 µM] | 0
C/C=C/c1ccc([C@H]2[C@@H](CO)N(C(=O)COC)[C@@H]2CNC(=O)CC)cc1 | - | 0 | 0 | - | - | 0
Cc1cc(C)cc(OCC(=O)O/N=C(\N)c2ccccn2)c1 | 0 | - | 0 | - | - | ?
N#C/C(=C/c1ccc(N2CCOCC2)o1)c1ccc(Cl)cc1 | 105.9 | - | - | 0 | 0 | ?
CC(=O)N1CC(=O)N2[C@H](C1)[C@H](c1ccc(C#CC(C)C)cc1)[C@@H]2CO | - | 0 | - | - | - | -
C[C@@H]1CN([C@H](C)CO)C(=O)c2cc(NC(=O)Nc3ccc(F)cc3)ccc2O[C@@H](C)CCCCO[C@H]1CN(C)Cc1ccc(C(F)(F)F)cc1 | - | 0 | 0 | - | 67.9[16.7 µM] | 0
CCCCn1c(N)c(N(CC)C(=O)c2ccco2)c(=O)[nH]c1=O | 0 | 84 | 0 | 0 | - | 0
COc1cc(C=NN=c2sc3ccccc3n2C)ccc1OCCO | - | 0 | - | 34 | 0 | -
CC(C)[C@H](C)NC(=O)N(C)C[C@@H]1OCc2ccccc2-c2ccccc2C(=O)N([C@@H](C)CO)C[C@@H]1C | - | 0 | 0 | - | 0 | 0
CN(C)C(=O)CN1C(=O)c2cccc3cccc1c23 | 0 | 0 | 0 | 0 | 0 | 0
COC(=O)[C@]1(Cc2ccccc2)N[C@H](CN(C)C(=O)Nc2ccccc2)[C@@H]2C(=O)N(Cc3ccccc3)C(=O)[C@@H]21 | 0 | - | 0 | 0 | 0 | 0
COc1cc(C(=O)NCCOc2ccccc2C)c(Br)c(OC)c1OC | 0 | 0 | - | 0 | 0 | -
O=c1c2cc(-c3ccccc3)sc2ncn1-n1cccc1 | 85 | - | 0 | 0 | 0 | 72
COc1ccc(NC(=O)c2cc(C3CCCCN3S(=O)(=O)Cc3ccccc3)on2)cn1 (stereo unspecified) | - | 0 | 0 | 0 | 0 | 50.6
N#CCc1ccc(NC(=O)Nc2cccc(Cl)c2)cc1 | 83 | - | - | - | - | 0
COCc1c(C(=O)OCC(=O)N2c3ccccc3CC2C)oc2ccccc12 (stereo unspecified) | - | - | 0 | 0 | 0 | 0
CC(C)CC#Cc1ccc2c(c1)O[C@@H](CN(C)S(=O)(=O)c1ccc(F)cc1)[C@@H](C)CN([C@H](C)CO)S2(=O)=O | - | 0 | 0 | - | 61.7[16.7 µM] | 0
O=C(N[C@@H]1CC[C@@H](CCn2cc(Cc3ccccc3)nn2)O[C@@H]1CO)c1cnccn1 | - | 0 | 0 | - | 0 | 0
COc1ccc(CCCNC(=O)C2CCC(=O)N(Cc3ccccc3F)C2)cc1 (stereo unspecified) | 0 | 0 | 0 | 0 | 0 | 0
COc1ccc(C(=O)COc2ccccc2C(N)=O)cc1 | 0 | 0 | 0 | 0 | 0 | 0
SMILES | MITF act | ERAP1 HTS inh | Cneo AK release | Wnt bcat act | Env fusion inh | esBAF inh
Clc1ccc(COn2nnc3ccccc32)c(Cl)c1 | 99.4 | 0 | 0 | 0 | - | ?
Clc1ccc(Cn2nc(-c3ccccc3)nc2-c2ccccc2)cc1 | 0 | - | - | - | 0 | -
CCOC(=O)CSc1nc2ccc(C)cc2cc1C#N | 133.9 | 0 | 0 | 0 | - | 71.3
O=S(=O)(/N=C(/NC(=S)Nc1ccccc1)c1ccccc1)c1ccc(Cl)cc1 | 112 | 0 | 0 | 0 | 0 | 68
COc1ccc(C(=O)CCc2ccc(OC)c(OC)c2)cc1 | 0 | - | - | 0 | 0 | -
Cc1noc(C)c1NC(=O)Nc1cccc2c1O[C@@H](CN(C)Cc1ccncc1)[C@@H](C)CN([C@H](C)CO)C2=O | - | 0 | 0 | - | 0 | 0
O=C(CNc1ccc(Br)cc1)c1ccc(O)cc1 | 0 | 0 | - | 0 | 0 | -
